Results reported in ChEMBL document CHEMBL1275468, “Plasmid-mediated qnrB2 and carbapenemase gene bla(KPC-2) carried on the same plasmid in carbapenem-resistant ciprofloxacin-susceptible Enterobacter cloacae isolates” (2008).
In brackets after ≈: the same amount, converted by molar mass.

Legend:
Format in all cases: functional
[1] = tested on: Enterobacter cloacae; test: Antimicrobial activity against Enterobacter cloacae isolate 533 containing PFGE genetic clone A expressing qnrB2 and beta-lactamase KPC-2 and SHV-12 gene by Etest
[2] = tested on: Enterobacter cloacae; test: Antimicrobial activity against Enterobacter cloacae isolate 293 containing PFGE genetic clone A expressing qnrB2 and beta-lactamase KPC-2 and SHV-12 gene by Etest
[3] = tested on: Enterobacter cloacae; test: Antimicrobial activity against Enterobacter cloacae isolate 649 containing PFGE genetic clone B expressing qnrB2 and beta-lactamase KPC-2 and SHV-12 gene by Etest
[4] = tested on: Enterobacter cloacae; test: Antimicrobial activity against Enterobacter cloacae isolate 1 containing PFGE genetic clone A expressing qnrB2 and beta-lactamase KPC-2 and SHV-12 gene by Etest
[5] = tested on: Escherichia coli; test: Antimicrobial activity against Escherichia coli GeneHogs by Etest
Method in brief: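 MIC read by Etest on the plasmid-free electroporation recipient, E. coli GeneHogs (recA1 mutant).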

[6] = tested on: Enterobacter cloacae; test: Antimicrobial activity against Enterobacter cloacae isolate 185 containing PFGE genetic clone A expressing qnrB2 aac(6')-Ib-cr and beta-lactamase KPC-2 and SHV-12 gene by Etest
[7] = tested on: Escherichia coli; test: Antimicrobial activity against Escherichia coli T-625 harboring expressing qnrB2 and beta-lactamase KPC-2 and SHV-12 gene by Etest
Method in brief: (§1)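 MIC read by Etest. Strains are E. coli GeneHogs (recA1) transformants. Plasmid DNA from clinical E. cloacae isolates was introduced by electroporation. Transformants were selected on LB agar with 100 μg/ml ampicillin, then PCR-screened for blaKPC, blaSHV and qnr genes.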

[8] = tested on: Enterobacter cloacae; test: Antimicrobial activity against Enterobacter cloacae isolate 658 containing PFGE genetic clone B expressing qnrB2 and beta-lactamase KPC-2 and SHV-12 gene by Etest
[9] = tested on: Enterobacter cloacae; test: Antimicrobial activity against Enterobacter cloacae isolate 781 containing PFGE genetic clone B expressing qnrB2 and beta-lactamase KPC-2 and SHV-12 gene by Etest
[10] = tested on: Enterobacter cloacae; test: Antimicrobial activity against Enterobacter cloacae isolate 4469 containing PFGE genetic clone C expressing qnrB2 and beta-lactamase KPC-2 and SHV-12 gene by Etest
[11] = tested on: Enterobacter cloacae; test: Antimicrobial activity against Enterobacter cloacae isolate 622 containing PFGE genetic clone A expressing qnrB2 and beta-lactamase KPC-2 and SHV-12 gene by Etest
[12] = tested on: Enterobacter cloacae; test: Antimicrobial activity against Enterobacter cloacae isolate 625 containing PFGE genetic clone A expressing qnrB2 and beta-lactamase KPC-2 and SHV-12 gene by Etest
[13] = tested on: Enterobacter cloacae; test: Antimicrobial activity against Enterobacter cloacae isolate 656 containing PFGE genetic clone A expressing beta-lactamase KPC-2 and SHV-12 gene by Etest
[14] = tested on: Enterobacter cloacae; test: Antimicrobial activity against Enterobacter cloacae isolate 151 containing PFGE genetic clone A expressing qnrB2 and beta-lactamase KPC-2 gene by Etest
[15] = tested on: Escherichia coli; test: Antimicrobial activity against Escherichia coli T-622 harboring expressing qnrB2 and beta-lactamase KPC-2 and SHV-12 gene by Etest; method in brief: as §1
[16] = tested on: Enterobacter cloacae; test: Antimicrobial activity against Enterobacter cloacae isolate 18 containing PFGE genetic clone A expressing qnrB2 and beta-lactamase KPC-2 and SHV-12 gene by Etest
[17] = tested on: Enterobacter cloacae; test: Antimicrobial activity against Enterobacter cloacae isolate 140 containing PFGE genetic clone A expressing beta-lactamase KPC-2 and SHV-12 gene by Etest
[18] = tested on: Enterobacter cloacae; test: Antimicrobial activity against Enterobacter cloacae isolate 837 containing PFGE genetic clone B expressing qnrB2 and beta-lactamase KPC-2 and SHV-12 gene by Etest
[19] = tested on: Escherichia coli; test: Antimicrobial activity against Escherichia coli T-781 harboring expressing qnrB2 and beta-lactamase KPC-2 and SHV-12 gene by Etest; method in brief: as §1

Compound	MIC [1]	MIC [2]	MIC [3]	MIC [4]	MIC [5]	MIC [6]	MIC [7]	MIC [8]	MIC [9]	MIC [10]	MIC [11]	MIC [12]	MIC [13]	MIC [14]	MIC [15]	MIC [16]	MIC [17]	MIC [18]	MIC [19]
C[C@@H](O)[C@H]1C(=O)N2C(C(=O)O)=C(S[C@@H]3CN[C@H](C(=O)Nc4cccc(C(=O)O)c4)C3)[C@H](C)[C@H]12	24 mg/L (≈ 50.5 µM)	> 32 mg/L	16 mg/L (≈ 33.6 µM)	32 mg/L (≈ 67.3 µM)	0.012 mg/L (≈ 0.0252 µM)	4 mg/L (≈ 8.41 µM)	8 mg/L (≈ 16.8 µM)	12 mg/L (≈ 25.2 µM)	> 32 mg/L	> 32 mg/L	32 mg/L (≈ 67.3 µM)	24 mg/L (≈ 50.5 µM)	16 mg/L (≈ 33.6 µM)	> 32 mg/L	8 mg/L (≈ 16.8 µM)	4 mg/L (≈ 8.41 µM)	> 32 mg/L	8 mg/L (≈ 16.8 µM)	12 mg/L (≈ 25.2 µM)
NCC[C@H](O)C(=O)N[C@@H]1C[C@H](N)[C@@H](O[C@H]2O[C@H](CN)[C@@H](O)[C@H](O)[C@H]2O)[C@H](O)[C@H]1O[C@H]1O[C@H](CO)[C@@H](O)[C@H](N)[C@H]1O [AMIKACIN]	≤ 2 mg/L	16 mg/L (≈ 27.3 µM)	≤ 2 mg/L	≤ 2 mg/L	≤ 2 mg/L	≤ 2 mg/L	≤ 2 mg/L	≤ 2 mg/L	≤ 2 mg/L	≤ 2 mg/L	≤ 2 mg/L	≤ 2 mg/L	≤ 2 mg/L	≤ 2 mg/L	≤ 2 mg/L	≤ 2 mg/L	≤ 2 mg/L	32 mg/L (≈ 54.6 µM)	≤ 2 mg/L
C[C@H]1[C@H](NC(=O)/C(=N\OC(C)(C)C(=O)O)c2csc(N)n2)C(=O)N1S(=O)(=O)O [AZTREONAM]					≤ 1 mg/L		≥ 64 mg/L								≥ 64 mg/L				32 mg/L (≈ 73.5 µM)
CC(C)(O/N=C(\C(=O)N[C@@H]1C(=O)N2C(C(=O)[O-])=C(C[n+]3ccccc3)CS[C@H]12)c1csc(N)n1)C(=O)O [CEFTAZIDIME]	≥ 64 mg/L	≥ 64 mg/L	≥ 64 mg/L	≥ 64 mg/L	≤ 1 mg/L	≥ 64 mg/L	32 mg/L (≈ 58.5 µM)	≥ 64 mg/L	≥ 64 mg/L	≥ 64 mg/L	≥ 64 mg/L	≥ 64 mg/L	≥ 64 mg/L	16 mg/L (≈ 29.3 µM)	32 mg/L (≈ 58.5 µM)	≥ 64 mg/L	≥ 64 mg/L	≥ 64 mg/L	32 mg/L (≈ 58.5 µM)
C[C@@H](O)[C@H]1C(=O)N2C(C(=O)O)=C(SCCNC=N)C[C@H]12 [IMIPENEM ANHYDROUS]	4 mg/L (≈ 13.4 µM)	> 32 mg/L	32 mg/L (≈ 107 µM)	16 mg/L (≈ 53.4 µM)	0.125 mg/L (≈ 0.418 µM)	8 mg/L (≈ 26.7 µM)	8 mg/L (≈ 26.7 µM)	> 32 mg/L	> 32 mg/L	24 mg/L (≈ 80.2 µM)	24 mg/L (≈ 80.2 µM)	16 mg/L (≈ 53.4 µM)	32 mg/L (≈ 107 µM)	12 mg/L (≈ 40.1 µM)	4 mg/L (≈ 13.4 µM)	8 mg/L (≈ 26.7 µM)	> 32 mg/L	6 mg/L (≈ 20 µM)	3 mg/L (≈ 10 µM)
C[C@H]1COc2c(N3CCN(C)CC3)c(F)cc3c(=O)c(C(=O)O)cn1c23.C[C@H]1COc2c(N3CCN(C)CC3)c(F)cc3c(=O)c(C(=O)O)cn1c23.O [LEVOFLOXACIN]	0.38 mg/L	0.75 mg/L	0.75 mg/L	0.38 mg/L		0.5 mg/L	0.094 mg/L	1 mg/L	0.5 mg/L	0.5 mg/L	0.5 mg/L	0.5 mg/L	0.5 mg/L	0.5 mg/L	0.023 mg/L	0.5 mg/L	0.094 mg/L	0.75 mg/L	0.047 mg/L
C[C@@H](O)[C@H]1C(=O)N2C(C(=O)O)=C(S[C@@H]3CN[C@H](C(=O)N(C)C)C3)[C@H](C)[C@H]12 [MEROPENEM]	2 mg/L (≈ 5.22 µM)	8 mg/L (≈ 20.9 µM)	4 mg/L (≈ 10.4 µM)	2 mg/L (≈ 5.22 µM)	0.016 mg/L (≈ 0.0417 µM)	24 mg/L (≈ 62.6 µM)	3 mg/L (≈ 7.82 µM)	24 mg/L (≈ 62.6 µM)	> 32 mg/L	8 mg/L (≈ 20.9 µM)	8 mg/L (≈ 20.9 µM)	6 mg/L (≈ 15.6 µM)	6 mg/L (≈ 15.6 µM)	> 32 mg/L	3 mg/L (≈ 7.82 µM)	> 32 mg/L	4 mg/L (≈ 10.4 µM)	6 mg/L (≈ 15.6 µM)	2 mg/L (≈ 5.22 µM)
CCn1cc(C(=O)O)c(=O)c2ccc(C)nc21 [NALIDIXIC ACID]	16 mg/L (≈ 68.9 µM)	16 mg/L (≈ 68.9 µM)	16 mg/L (≈ 68.9 µM)	16 mg/L (≈ 68.9 µM)	2 mg/L (≈ 8.61 µM)	16 mg/L (≈ 68.9 µM)	4 mg/L (≈ 17.2 µM)	16 mg/L (≈ 68.9 µM)	16 mg/L (≈ 68.9 µM)	16 mg/L (≈ 68.9 µM)	16 mg/L (≈ 68.9 µM)	16 mg/L (≈ 68.9 µM)	16 mg/L (≈ 68.9 µM)	16 mg/L (≈ 68.9 µM)	2 mg/L (≈ 8.61 µM)	16 mg/L (≈ 68.9 µM)	4 mg/L (≈ 17.2 µM)	16 mg/L (≈ 68.9 µM)	2 mg/L (≈ 8.61 µM)
GENTAMICIN	> 16 mg/L	> 16 mg/L	> 16 mg/L	> 16 mg/L	< 1 mg/L	> 16 mg/L	> 16 mg/L	> 16 mg/L	> 16 mg/L	> 16 mg/L	> 16 mg/L	> 16 mg/L	> 16 mg/L	> 16 mg/L	> 16 mg/L	> 16 mg/L	> 16 mg/L	> 16 mg/L	> 16 mg/L
